High-throughput results: PubChem BioAssay, several laboratories
MsrA act: activates bovine MsrA enzyme. purified bovine MsrA, absorbance read-out. activation, % at 10.6 µM. 0.3% of 360,000 active. AID 602163; in the data active = activation above about 7.5%;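 note: 0% = vehicle and 100% = reference activator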
procasp7 counter: counter-screen for procaspase-3 activators: activators of human procaspase-7. activation, % at 8.5 µM. P55210. recombinant procaspase-7, Ac-DEVD-pNA absorbance 405 nm; D23A/D198A/D206A triple mutant, cannot self-cleave; scale: DMSO 0, 5 µM enzyme 100. AID 463210. 0.093% of 330,000 active;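 active = percent activation above the screen-wide mean plus 3 SD, cut at about 25% in these data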
Target sequence (P55210 whole entry D23A/D198A/D206A): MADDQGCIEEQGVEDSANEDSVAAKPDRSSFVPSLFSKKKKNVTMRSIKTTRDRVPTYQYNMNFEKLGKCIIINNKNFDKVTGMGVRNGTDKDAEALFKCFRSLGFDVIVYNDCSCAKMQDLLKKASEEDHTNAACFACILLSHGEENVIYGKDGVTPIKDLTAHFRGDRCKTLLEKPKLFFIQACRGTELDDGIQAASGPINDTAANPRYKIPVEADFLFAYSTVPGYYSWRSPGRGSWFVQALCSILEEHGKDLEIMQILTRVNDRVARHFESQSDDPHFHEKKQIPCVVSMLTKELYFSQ
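System: Uncleavable procaspase-7 mutant enzyme; Amount: 2 µM procaspase-7 mutant as dispensed; Schedule: 1 h compound preincubation, 2 h substrate cleavage, 25 °C; Measured by: 405 nm absorbance of p-nitroaniline; Evaluation: percent activation from buffer-corrected 0–120 min absorbance change; Control set: low DMSO alone, high DMSO plus 5 µM PC-7.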
procasp3 activ: activators of human procaspase-3 | P42574 | recombinant procaspase-3 D3A, Ac-DEVD-pNA absorbance 405 nm | activation, % at 8.5 µM | 0.11% of 330,000 active | AID 463141;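 active = activation above the mean of all tested compounds plus 3 SD, cut at about 21% in these data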;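 note: 0% = DMSO alone and 100% = DMSO wells spiked with extra 5 µM PC-3 D3A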
Target sequence (P42574 whole entry D9A/D28A/D175A): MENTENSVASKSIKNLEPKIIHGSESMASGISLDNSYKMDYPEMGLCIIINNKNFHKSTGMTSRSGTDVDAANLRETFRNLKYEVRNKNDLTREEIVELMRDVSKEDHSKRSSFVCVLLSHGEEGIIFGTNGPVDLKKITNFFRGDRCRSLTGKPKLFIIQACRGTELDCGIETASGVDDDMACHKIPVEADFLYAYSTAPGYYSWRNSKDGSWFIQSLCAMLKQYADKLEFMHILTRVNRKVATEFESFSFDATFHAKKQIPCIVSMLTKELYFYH
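Assay system – Procaspase-3 D3A mutant · Benchmarks – DMSO low control, extra-enzyme high control · Technique – 405 nm absorbance of p-nitroaniline, reads at 0 and 120 min · Doses – 8.5 µM nominal · Measure – % activation between DMSO and enzyme-spiked controls · Also added – Ac-DEVD-pNA chromogenic peptide substrate · Schedule – 1 h compound preincubation, 2 h substrate hydrolysis at 25 °C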
MsrA inhibitor: inhibitors of bovine MsrA. purified bovine MsrA, absorbance read-out. inhibition, % at 15.5 µM. 0.75% of 360,000 active. AID 651718;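 note: 0% = vehicle wells with enzyme and 100% = reference inhibitor wells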
A1 inh: inhibitors of the anti-apoptotic protein A1, read as caspase activation; 0.066% of 330,000 active; caspase activation, % (concentration not given with the values); MEF A1-2A-BIM cells, Caspase-Glo 3/7 luminescence, 3 h; percent of clofoctol response, vehicle zero;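 active = over half of replicate activation scores above 10%, or exactly half above 10 with the replicate mean above 10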
MsrA conf: bovine MsrA inhibition, confirmed. shares compounds with MsrA inhibitor. purified bovine MsrA, absorbance read-out. 41% of 2,300 active. AID 651822. inhibition, % at 15.5 µM;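 note: coupled to thioredoxin reductase with NADPH and selenocystamine and DMSO as substrate; 0% = vehicle only and 100% = full effect of reference inhibitor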
* = called active by the depositor; x = no result given. This is a sample that favours compounds with a hit; in the whole collection about 1.2% have one here. Cut-off read from the data, not from the text of the source, unless noted: active = inhibition above about 4.5%; inactive = the rest.

SMILES	MsrA act	procasp7 counter	procasp3 activ	MsrA inhibitor	A1 inh	MsrA conf
O=C1COc2ccc3ccccc3c21	-0.5	-5.3	3.4	0.7	0.1	x
O=S1(=O)N=C(N(CCO)/N=C/C=C/c2ccccc2)c2ccccc21	-7.9	-5.2	3.2	8.3*	0.8	5.7*
COc1ccc(C(=O)c2sc(Nc3ccc(NC(C)=O)cc3)nc2C)cc1	2.1	-17.1	5.3	2.4	0.6	x
CCOC(=O)/C(=C/c1ccc(N2CCC(c3ccccc3)=N2)cc1)C(C)=O	-6.9	x	x	x	x	x
S=c1nc(-c2ccccc2Cl)n(Cc2cccnc2)c2c1CCCC2	-8.2	2.4	-6.9	5.9*	0.9	4.7*
Cc1ccsc1/C=N\NC(=O)c1ccc2c(c1)OCO2	-0.3	-4.7	-6.7	5.1*	-7.4	5.5*
COC(=O)C1=C(C)N(Cc2ccc(C(F)(F)F)cc2)C(=NCc2ccc(C(F)(F)F)cc2)NC1c1ccc(F)cc1 (configuration not stated)	x	x	x	-1.8	x	x
CN1OC[C@@H]2CN(C(=O)c3ccc(C#N)cc3)[C@H](c3cccc(Br)c3)C[C@@H]21	x	x	x	-0.8	x	x
C[C@@H]1ON(C)[C@H]2C[C@H]3c4[nH]c5cccc(Br)c5c4CCN3C(=O)[C@@H]12	x	x	x	0.1	x	x
COc1ccc(/C=N/N=C2/NC(=O)CC(C(=O)O)S2)cc1 (configuration not stated)	-6.8	2.5	-0.9	5.0*	-1.9	3.8
Cc1ccc(/C=C(\C#N)C(=O)NCC2CCCO2)o1 (configuration not stated)	-9.8	-9.2	0.5	5.2*	0.8	4.6*
O=C1CC(C(=O)Nc2ccc(Cl)cc2)S/C(=N\N=C\c2ccco2)N1 (configuration not stated)	-5.2	3.2	-2.2	5.6*	0.8	4.0
COc1ccc(Nc2nc(C)c(C(C)=O)s2)cc1	-4.5	x	x	5.4*	x	3.4
O=C(N/N=C/c1ccc2c(c1)OCO2)c1ccc2c(c1)OCO2	-4.6	-1.1	2.0	4.7*	-0.4	3.6
CO[C@@H]1[C@H](O)CC[C@]2(O)CN(c3ccc(F)cc3)[C@](C)([C@H](O)CC=C(C)C)[C@@H]12	x	x	x	0.5	x	x
NC(=S)N/N=C/c1c[nH]c2ccccc12	-0.5	-3.4	0.8	6.5*	-0.2	3.0
CC(=O)COc1c(-c2ccco2)oc2ccccc2c1=O	-5.4	x	x	4.8*	0.4	4.3
Cc1cc(C(=O)COC(=O)c2nn(C)c(=O)c3ccccc23)c(C)n1C	-5.0	x	x	0.5	x	x
O=C(c1ccccc1)c1ccc(OCCO)cc1	-5.9	14.2	0.2	0.6	-1.5	x
O=C(CCc1nc2ccccc2c(=O)[nH]1)Nc1cc(C(F)(F)F)ccc1N1CCCC1	-0.6	-7.9	2.1	0.7	0.0	x
O=C(N/N=C/c1ccc(-c2ccccc2C(=O)O)o1)c1cccs1	-4.6	-5.6	5.9	6.8*	-4.4	4.6*
O=C(Cc1c[nH]c2ccccc12)Nc1ccc(Nc2cccnc2)c(-c2ccc(F)c(F)c2)c1	x	x	x	0.7	x	x
N#C/C(=C(/O)CN1CCOCC1)c1nc2ccccc2s1	-14.3	10.9	-4.9	4.8*	0.7	3.5
c1ccc(-n2cc(CNCCc3cscn3)c(-c3ccc4c(c3)OCO4)n2)cc1	-2.5	1.7	-7.4	6.3*	-0.5	1.4
CSCc1c(C(=O)N2CCCc3ccccc32)oc2ccccc12	-3.4	13.9	1.6	8.4*	0.9	-0.4
SMILES	MsrA act	procasp7 counter	procasp3 activ	MsrA inhibitor	A1 inh	MsrA conf
COCCNC(=O)C1(C)CCCN(C(=O)c2ccc(F)cc2Cl)C1 (configuration not stated)	-1.2	x	x	-0.5	x	x
CC1=C(C#N)C(=O)NC(=O)/C1=C\c1ccc(-c2ccc(C)cc2[N+](=O)[O-])o1	-4.7	x	x	9.2*	x	3.9
CC(=O)Nc1cccc(-c2ccnc3c2CC(C(=O)NCc2cccs2)O3)c1 (configuration not stated)	-1.9	x	x	1.0	x	x
CCCN1CCCCC(NC(=O)OC(C)(C)C)C1=O (configuration not stated)	x	x	x	-0.1	x	x
Nc1nc2c(ncn2[C@@H]2O[C@H](C(=O)NCCCc3ccccc3)[C@@H](O)[C@H]2O)c(=O)[nH]1	x	x	x	-0.3	x	x
O=c1cccc(-c2ccc3ccccc3c2)o1	x	x	x	5.0*	x	3.0
O=C(N/N=C\C=C\c1ccc2c(c1)OCO2)C1COc2ccccc2O1 (configuration not stated)	-10.6	-8.1	8.6	4.8*	-1.3	2.7
C/C(=C\C(=O)O)C(=O)Nc1nccs1	-4.6	4.9	8.9	-0.6	-0.3	x
O=C(CCl)N1c2ccccc2Sc2c1ccc1ccccc21	-4.1	x	x	1.0	x	x
O=C(Nc1ccc(Cl)cc1)OC[C@@H]1CSCCS(=O)(=O)N1	x	x	x	1.3	x	x
CCCOc1c(OC)cccc1C1CC(=O)Nc2cc3c(cc21)OCCO3 (configuration not stated)	-4.1	-4.2	-1.9	0.0	0.7	x
Cn1cnc2c(N/N=C/c3cccs3)ncnc21	-4.8	5.5	-4.0	5.2*	-4.0	6.9*
COc1ccc(NC(=O)C2CC(=O)N/C(=N/N=C/c3ccco3)S2)cc1 (configuration not stated)	-7.6	-5.3	-6.9	5.1*	0.4	5.1*
COC(=O)[C@]12C[C@H](CC(=O)N3CCC(c4ccccc4)CC3)C(=O)N(Cc3ccccc3)C1=C[C@H](C(C)(C)C)O[C@@H]2C	x	x	x	0.1	x	x
Cc1cc(-c2n[nH]c(=S)n2/N=C/C=C/c2ccco2)n[nH]1	2.1	-11.2	1.6	0.7	-0.7	x
Cc1cc(N/N=C/c2ccco2)c2ccccc2n1	-2.9	-0.3	8.7	0.6	-0.6	x
COc1ccc(/C=C/C(=O)N2CCNC(=O)C2)c(OC)c1	-8.8	3.1	0.2	4.8*	-0.5	3.0
Cc1cc(/C=C(\C#N)c2nnc(N3CCOCC3)n2-c2ccccc2)c(C)n1-c1ccccc1	x	1.3	-3.2	x	-0.2	x
CCc1cccc(N=c2c([N+](=O)[O-])nn(-c3ccc(Cl)cc3)n2O)c1	-3.1	9.8	7.8	5.4*	-0.6	5.3*
Cc1ccc(OCC(=O)Nc2sc3c(c2C#N)CC(C)(C)NC3(C)C)cc1	-1.2	1.6	6.6	-0.7	-0.3	x
